What was measured:
Assay type in all cases: cell-based
[1] = target: T1, Nuclear receptor ROR-gamma (Homo sapiens) (UniProt P51449); test: Inverse agonist activity at human ROR-gamma1 transfected in HEK293 cells at 10 uM after 16 hrs by luciferase reporter gene assay relative to control
T1 sequence (whole entry): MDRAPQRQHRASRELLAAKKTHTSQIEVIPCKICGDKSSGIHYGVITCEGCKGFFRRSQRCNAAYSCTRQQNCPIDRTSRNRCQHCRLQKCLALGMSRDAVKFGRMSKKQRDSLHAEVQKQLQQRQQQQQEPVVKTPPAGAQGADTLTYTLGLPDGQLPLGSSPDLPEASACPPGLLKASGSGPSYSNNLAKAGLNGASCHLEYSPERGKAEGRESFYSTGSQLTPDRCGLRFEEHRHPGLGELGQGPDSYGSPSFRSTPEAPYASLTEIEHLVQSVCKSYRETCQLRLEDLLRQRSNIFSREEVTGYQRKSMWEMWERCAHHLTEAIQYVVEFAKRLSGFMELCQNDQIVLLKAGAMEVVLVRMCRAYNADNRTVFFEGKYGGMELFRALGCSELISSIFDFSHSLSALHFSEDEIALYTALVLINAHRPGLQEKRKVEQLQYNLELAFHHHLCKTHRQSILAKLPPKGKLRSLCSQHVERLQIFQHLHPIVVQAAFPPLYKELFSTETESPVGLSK
Outline: (§1)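 HEK293 cells grown in DMEM with 5% FBS plus penicillin/streptomycin, 37 °C, 5% CO2, seeded at 20% confluence 24 h before transfection. Calcium phosphate cotransfection per well: 150 ng receptor expression plasmid, 500 ng luciferase reporter, 10 ng β-galactosidase vector. After 8 h, compound at 10 µM or DMSO for 16 h. Luciferase normalized to β-galactosidase, inhibition expressed as percent of control, transfections in triplicate.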

[2] = target: T2, Nuclear receptor ROR-beta (Homo sapiens) (UniProt Q92753); test: Inverse agonist activity at human ROR-beta1 transfected in HEK293 cells at 10 uM after 16 hrs by luciferase reporter gene assay relative to control; outline: as §1
T2 sequence (whole entry): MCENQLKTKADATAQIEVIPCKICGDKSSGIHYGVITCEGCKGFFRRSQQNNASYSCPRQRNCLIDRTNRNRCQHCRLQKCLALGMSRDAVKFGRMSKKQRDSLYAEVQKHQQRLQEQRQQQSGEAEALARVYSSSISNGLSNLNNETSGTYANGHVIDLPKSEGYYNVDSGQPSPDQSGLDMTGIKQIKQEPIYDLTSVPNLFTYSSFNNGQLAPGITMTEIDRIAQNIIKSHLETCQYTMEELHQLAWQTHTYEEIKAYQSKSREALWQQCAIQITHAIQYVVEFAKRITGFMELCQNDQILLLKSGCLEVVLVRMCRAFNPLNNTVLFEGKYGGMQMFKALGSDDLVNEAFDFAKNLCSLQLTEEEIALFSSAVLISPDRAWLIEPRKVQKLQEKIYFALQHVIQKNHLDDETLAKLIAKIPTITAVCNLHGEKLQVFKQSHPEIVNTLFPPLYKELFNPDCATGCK

[3] = target: T3, Nuclear receptor ROR-gamma (Homo sapiens, UniProt P51449); test: Inverse agonist activity at human ROR-gamma1 transfected in HEK293 cells after 16 hrs by luciferase reporter gene assay
T3 sequence (P51449 whole entry): T1 sequence (whole entry)

[4] = target: T4, Nuclear receptor ROR-beta (Homo sapiens, UniProt Q92753); test: Inverse agonist activity at human ROR-beta1 transfected in HEK293 cells after 16 hrs by luciferase reporter gene assay
T4 sequence (Q92753 whole entry): T2 sequence (whole entry)

[5] = target: T5, Nuclear receptor ROR-alpha (Homo sapiens, UniProt P35398); test: Inverse agonist activity at human ROR-alpha1 transfected in HEK293 cells after 16 hrs by luciferase reporter gene assay
T5 sequence (P35398 whole entry): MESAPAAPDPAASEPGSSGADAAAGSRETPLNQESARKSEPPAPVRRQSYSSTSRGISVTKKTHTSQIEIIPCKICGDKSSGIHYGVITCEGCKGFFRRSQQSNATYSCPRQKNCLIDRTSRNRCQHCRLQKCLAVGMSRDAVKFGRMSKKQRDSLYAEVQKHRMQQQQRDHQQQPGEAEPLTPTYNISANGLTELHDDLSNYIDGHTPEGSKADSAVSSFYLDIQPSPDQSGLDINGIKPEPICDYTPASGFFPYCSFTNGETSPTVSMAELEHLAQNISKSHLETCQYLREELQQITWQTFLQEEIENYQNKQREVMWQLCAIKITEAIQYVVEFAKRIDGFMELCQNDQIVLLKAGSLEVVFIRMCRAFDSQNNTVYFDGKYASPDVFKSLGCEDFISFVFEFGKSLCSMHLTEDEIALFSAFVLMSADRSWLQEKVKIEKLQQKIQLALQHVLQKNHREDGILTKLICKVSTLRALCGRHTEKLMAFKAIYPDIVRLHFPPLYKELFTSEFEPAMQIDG

Structure (SMILES) | inhibition [1] [%] | inhibition [2] [%] | IC50 [3] [µM] | IC50 [4] [µM] | IC50 [5] [µM]
CC[Si]1(CC)c2ccccc2-c2cc(C(O)(C(F)(F)F)C(F)(F)F)ccc21 |  | 28 | 4.2 |  | 
C[Si]1(C)c2ccccc2-c2cc(C(O)(C(F)(F)F)C(F)(F)F)ccc21 |  | 40 |  |  | 
CCCCn1c(=O)c2ccccc2c2cc(CC)ccc21 | 37 | 29 |  |  | 
CCCCn1c(=O)c2ccccc2c2cc(C(O)(C(F)(F)F)C(F)(F)F)ccc21 |  |  | 4.7 | 5.7 | 7.2

Now from value to compound:

inhibition [1] [%] | inhibition [2] [%] | IC50 [3] [µM] | IC50 [4] [µM] | IC50 [5] [µM] | Structure (SMILES)
< 5 | < 5 |  |  |  | CCCC[Si]1(CCCC)c2ccccc2-c2cc(C(C)=O)ccc21
< 5 | < 5 |  |  |  | CCCC[Si]1(CCCC)c2ccccc2-c2cc(C(C)O)ccc21 (stereo unspecified)
18 | < 5 |  |  |  | CCCC[Si]1(CCCC)c2ccccc2-c2cc(CC)ccc21
13 | < 5 |  |  |  | CCCC[Si]1(CCCC)c2ccccc2-c2ccccc21

Reference: ChEMBL document CHEMBL3585299, “Design and synthesis of novel ROR inverse agonists with a dibenzosilole scaffold as a hydrophobic core structure” (Bioorg Med Chem, 2015)
